pIC50, pKd: −log10 of the molar value. Activity calls are given as the source filed them. No cut-off for these calls is given here.
How the values were obtained:
Mus musculus [1] = experiment: Improvement in lipid homeostasis in C57BL/KsJ-db/db mouse assessed as reduction in low density cholesterol level in serum at 50 mg/kg, po administered for 8 weeks; assay type: functional, organism-based
How it was run: (§1)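 Male db/db mice, 6 weeks old, 10 per group, dosed 50 mg/kg by gavage daily for 8 weeks; vehicle 0.5% CMC-Na. Lean littermates received vehicle. Body weight recorded twice weekly; 6-h fasting tail glucose by glucometer weekly. OGTT on day 45: overnight fast, glucose 0.5 g/kg by gavage. ITT on day 51: 6-h fast, insulin 0.85 IU/kg ip. Glucose AUC calculated. Final serum taken after 6-h fast; HDL-C, LDL-C, TG, TCH and FABP4 measured by kits. Liver Akt and p-Akt(Ser473) by western blot.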

[2] = target: Fatty acid-binding protein, heart (Homo sapiens, UniProt P05413); experiment: Displacement of 1,8-ANS from FABP3 (unknown origin) incubated for 3 mins by fluorescence based analysis
How it was run: (§2)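 1,8-ANS displacement using purified recombinant FABP3, FABP4 or FABP5. Compound incubated with protein and 1,8-ANS in phosphate buffer for 3 min at room temperature. Fluorescence read at ex 370/em 470 nm. IC50 by nonlinear regression, mean ± SD of three independent experiments.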

[3] = target: T1, Fatty acid-binding protein, adipocyte (Homo sapiens, UniProt P15090); experiment: Displacement of 1,8-ANS from FABP4 (unknown origin) at 25 uM incubated for 3 mins by fluorescence based analysis relative to control
How it was run: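 Single-concentration percent inhibition in the 1,8-ANS displacement assay with FABP4. Compound incubated with protein and probe in phosphate buffer for 3 min at room temperature; fluorescence read at ex 370/em 470 nm.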
Target sequence in this assay (P15090 2-132 limits assumed): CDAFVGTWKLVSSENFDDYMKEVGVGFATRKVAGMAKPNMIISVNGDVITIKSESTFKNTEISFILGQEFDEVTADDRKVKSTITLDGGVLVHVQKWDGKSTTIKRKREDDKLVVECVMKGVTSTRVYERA

Mus musculus [4] = experiment: Improvement in lipid homeostasis in C57BL/KsJ-db/db mouse assessed as effect on triglyceride level in serum at 50 mg/kg, po administered for 8 weeks; assay type: functional, organism-based; how it was run: as §1
Mus musculus [5] = experiment: Antidiabetic activity in C57BL/KsJ-db/db mouse assessed as improvement in insulin resistance at 50 mg/kg, po administered for 51 days by insulin tolerance test; assay type: functional, organism-based; settings: time 51.0 day; how it was run: as §1
[6] = AUC in ICR mouse at 3 mg/kg, po measured for 24 hrs by LC-MS/MS analysis; assay type: ADME, organism-based; parameters: dose 3 mg/kg, time 24 hrs; settings: in vivo
How it was run: (§3)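 Male ICR mice, 20-25 g, three per group. Oral dose 3 mg/kg in PBS with 5% DMSO and 0.5% HPMC; iv dose 1 mg/kg in DMSO/EtOH/PEG300/NaCl (5/5/40/50). Blood sampled at 0.25, 0.5, 1, 2, 4, 8 and 24 h. Plasma drug measured by LC-MS/MS. Mean ± SEM, n = 3.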

Mus musculus [7] = experiment: Antidiabetic activity in C57BL/KsJ-db/db mouse assessed as reduction in fasting blood glucose level at 50 mg/kg, po administered for 7 weeks; assay type: functional; settings: 1176 h; how it was run: as §1
[8] = target: T1, Fatty acid-binding protein, adipocyte; experiment: Binding affinity to FABP4 (unknown origin) by microscale thermophoresis analysis
Target sequence in this assay (P15090 whole entry): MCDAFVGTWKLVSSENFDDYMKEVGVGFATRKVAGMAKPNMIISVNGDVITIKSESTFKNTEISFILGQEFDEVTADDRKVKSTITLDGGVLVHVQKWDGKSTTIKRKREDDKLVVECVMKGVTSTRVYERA

[9] = Cmax in ICR mouse at 3 mg/kg, po and 1 mg/kg, iv measured for 24 hrs by LC-MS/MS analysis; assay type: ADME, organism-based; parameters: time 24 hrs, dose 3 mg/kg; settings: in vivo; how it was run: as §3
[10] = Half life in ICR mouse at 3 mg/kg, po measured for 24 hrs by LC-MS/MS analysis; assay type: ADME, organism-based; settings: in vivo; how it was run: as §3
3T3-L1 [11] = experiment: Cytotoxicity against mouse 3T3-L1 cells assessed as reduction in cell viability at 100 uM incubated for 24 hrs by CCK8 assay; assay type: cell-based; settings: 3t3-l1, 24 h
[12] = Metabolic stability in mouse liver microsomes assessed as half life at 0.1 uM preincubated for 10 mins followed by NADPH addition and measured for 60 mins by LC-MS/MS analysis; assay type: ADME, Microsome; settings: time 70 min
How it was run: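 Mouse liver microsomes 0.33 mg/mL in 0.1 M Tris pH 7.4 with 5 mM MgCl₂, 0.01% DMSO and 0.005% BSA. Compound final […]. Preincubated 10 min at 37 °C; reaction started with 1 mM NADPH. Samples at 0, 7, 17, 30 and 60 min quenched with cold methanol, then analysed by LC-MS/MS.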

[13] = Toxicity in C57BL/KsJ-db/db mouse assessed as effect on body weight at 50 mg/kg, po administered for 8 weeks; assay type: organism-based; settings: in vivo, 1344 h; how it was run: as §1
[14] = Half life in ICR mouse at 1 mg/kg, iv measured for 24 hrs by LC-MS/MS analysis; assay type: ADME, organism-based; settings: in vivo; how it was run: as §3
Mus musculus [15] = experiment: Antidiabetic activity in C57BL/KsJ-db/db mouse assessed as improvement in glucose metabolism at 50 mg/kg, po administered for 45 days by oral glucose tolerance test; assay type: functional, organism-based; settings: time 45.0 day; how it was run: as §1
[16] = Clearance in ICR mouse at 3 mg/kg, po and 1 mg/kg, iv measured for 24 hrs by LC-MS/MS analysis; assay type: ADME, organism-based; settings: in vivo; how it was run: as §3
3T3-L1 [17] = experiment: Inhibition of FABP4 secretion in mouse 3T3-L1 cells assessed as reduction in FABP4 level in conditioned medium at 50 uM incubated for 24 hrs by immunoblotting analysis; assay type: functional, cell-based
How it was run: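 Mature 3T3-L1 adipocytes starved for 6 h in DMEM with 0.5% BSA, then treated with compound at […] for 24 h. Conditioned medium ultrafiltered; lysate and medium protein measured by BCA. FABP4 immunoblotted with GAPDH, ECL detection, densitometry. Three independent experiments.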

[18] = target: T1, Fatty acid-binding protein, adipocyte; experiment: Displacement of 1,8-ANS from FABP4 (unknown origin) incubated for 3 mins by fluorescence based analysis; how it was run: as §2
Target sequence in this assay (P15090 whole entry): as above

Mus musculus [19] = experiment: In vivo activation of […] signaling in C57BL/KsJ-db/db mouse assessed as increase in Akt phosphorylation at Ser473 in liver at 50 mg/kg, po administered for 8 weeks by western blot analysis; assay type: functional, organism-based; how it was run: as §1
Mus musculus [20] = experiment: Reduction in FABP4 level in serum of C57BL/KsJ-db/db mouse at 50 mg/kg, po administered for 8 weeks; assay type: functional, organism-based; how it was run: as §1
[21] = Oral bioavailability in ICR mouse at 3 mg/kg measured for 24 hrs by LC-MS/MS analysis; assay type: ADME, organism-based; settings: in vivo; how it was run: as §3
Mus musculus [22] = experiment: Improvement in lipid homeostasis in C57BL/KsJ-db/db mouse assessed as effect on total cholesterol level in serum at 50 mg/kg, po administered for 8 weeks; assay type: functional, organism-based; how it was run: as §1
[23] = AUC in ICR mouse at 1 mg/kg, iv measured for 24 hrs by LC-MS/MS analysis; assay type: ADME, organism-based; parameters: dose 1 mg/kg, time 24 hrs; settings: in vivo; how it was run: as §3
THP-1 [24] = experiment: Cytotoxicity against human THP-1 cells assessed as reduction in cell viability at 50 uM incubated for 24 hrs by CCK8 assay; assay type: cell-based; settings: thp-1, 24 h
Mus musculus [25] = experiment: Improvement in lipid homeostasis in C57BL/KsJ-db/db mouse assessed as increase in high density cholesterol level in serum at 50 mg/kg, po administered for 8 weeks; assay type: functional, organism-based; how it was run: as §1
THP-1 [26] = experiment: Antiinflammatory activity against LPS-induced human THP-1 cells assessed as inhibition of MCP-1 gene expression at 25 uM incubated for 18 hrs followed by LPS-stimulation and measured after 6 hrs by qRT-PCR analysis; assay type: functional, cell-based; settings: time 24.0 hrs
How it was run: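 THP-1 cells (1 per 48-well, 3*10⁵) differentiated with 100 nM PMA for 24 h, then washed with PBS. Compound at […] or 0.1% DMSO for 18 h, then 100 ng/ml LPS for 6 h. RNA extracted with TRIzol. MCP-1 mRNA by RT-qPCR, 2^-ΔΔCT method.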

3T3-L1 [27] = experiment: Anti-lipolytic activity in mouse 3T3-L1 cells assessed as inhibition of forskolin-stimulated glycerol release at 80 uM preincubated for 24 hrs followed by forskolin stimulation for 1 hr; assay type: functional, cell-based; settings: time 25.0 hrs
Homo sapiens [28] = organism: Homo sapiens; experiment: Selectivity ratio of IC50 for FABP3 (unknown origin) to IC50 for FABP5 (unknown origin); how it was run: as §2
[29] = target: T2, Fatty acid-binding protein 5 (Homo sapiens, UniProt Q01469); experiment: Binding affinity to FABP5 (unknown origin) by microscale thermophoresis analysis
[30] = target: T2, Fatty acid-binding protein 5; experiment: Displacement of 1,8-ANS from FABP5 (unknown origin) incubated for 3 mins by fluorescence based analysis
Homo sapiens [31] = organism: Homo sapiens; experiment: Selectivity ratio of IC50 for FABP3 (unknown origin) to IC50 for FABP4 (unknown origin); how it was run: as §2

Chain of Fatty acid-binding protein, heart (P05413 whole entry): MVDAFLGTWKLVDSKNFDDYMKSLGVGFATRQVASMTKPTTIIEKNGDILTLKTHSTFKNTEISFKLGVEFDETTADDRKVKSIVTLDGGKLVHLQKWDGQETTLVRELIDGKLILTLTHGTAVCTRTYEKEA
T2 sequence (Q01469 whole entry): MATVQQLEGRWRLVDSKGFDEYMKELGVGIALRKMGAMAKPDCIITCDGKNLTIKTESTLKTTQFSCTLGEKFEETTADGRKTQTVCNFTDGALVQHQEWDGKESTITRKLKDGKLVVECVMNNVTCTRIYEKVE

O=C(O)c1cc(NS(=O)(=O)c2ccc(-c3ccc(F)cc3Cl)c3ccccc23)ccc1F
Activity (Mus musculus [1]): Active
pIC50 [2]: 3.98
inhibition [3]: 86%
Activity (Mus musculus [4]): inactive
Activity (Mus musculus [5]): Active
AUC at 24 h [6]: 1090 ng·h/mL
inhibition in vivo at 50 mg/kg (Mus musculus [7]): 32.4%
pKd [8]: 4.96
Cmax [9]: 782 ng/mL
half-life [10]: 1.36 h
Activity (3T3-L1 [11]): Non-Toxic
half-life at 0.1 µM [12]: 1.52 h
Activity [13]: Non-Toxic
half-life [14]: 2.88 h
Activity (Mus musculus [15]): Active
clearance [16]: 8.73 mL/min/kg
inhibition (3T3-L1 [17]): Active
pIC50 [18]: 5.33
Activity (Mus musculus [19]): Active
inhibition (Mus musculus [20]): Active
bioavailability [21]: 18.4%
Activity (Mus musculus [22]): inactive
AUC at 24 h [23]: 1980 ng·h/mL
Activity (THP-1 [24]): Non-Toxic
Activity (Mus musculus [25]): Active
Activity (THP-1 [26]): Active
Activity (3T3-L1 [27]): Active

COc1c(-c2ccc(F)cc2C)cc(S(=O)(=O)Nc2ccc(F)c(CC(=O)O)c2)c2ccccc12
pIC50 [2]: 4.07
inhibition [3]: 94%
Activity (Mus musculus [4]): inactive
Activity (Mus musculus [5]): Active
AUC at 24 h [6]: 1740 ng·h/mL
inhibition in vivo at 50 mg/kg (Mus musculus [7]): 28.1%
pKd [8]: 5.50
Cmax [9]: 478 ng/mL
half-life [10]: 6.04 h
Activity (3T3-L1 [11]): Non-Toxic
half-life at 0.1 µM [12]: 1.47 h
Activity [13]: Non-Toxic
half-life [14]: 1.78 h
Ratio IC50 (Homo sapiens [28]): 14.7
pKd [29]: 4.85
Activity (Mus musculus [15]): Active
clearance [16]: 8.56 mL/min/kg
inhibition (3T3-L1 [17]): Active
pIC50 [30]: 5.24
pIC50 [18]: 5.42
Activity (Mus musculus [19]): Active
inhibition (Mus musculus [20]): Active
bioavailability [21]: 29.9%
Activity (Mus musculus [22]): inactive
AUC at 24 h [23]: 1940 ng·h/mL
Activity (THP-1 [24]): Non-Toxic
Activity (Mus musculus [25]): Active
Activity (THP-1 [26]): Active
Activity (3T3-L1 [27]): Active
Ratio IC50 (Homo sapiens [31]): 22.3

From ChEMBL document CHEMBL4831507, “Development of FABP4/5 inhibitors with potential therapeutic effect on type 2 Diabetes Mellitus” (Eur J Med Chem, 2021)
